Measured values taken from PMC7745057 (Translational Oncology, 2020).

What was measured:
LOVO (wild-type EGFR) = settings: read-out: potency in wild-type EGFR cell line (measure not given); ref [20]; cited from earlier work
H1975 (T790M) = settings: read-out: potency against T790M (measure not given); ref [20]; cited from earlier work
PC-9 (Del19) = settings: read-out: potency against Del19 (measure not given); ref [20]; cited from earlier work
H1975 (L858R T790M) = assay: Cell proliferation assay; assay type: cell-based; settings: Homo sapiens, NCI-H1975, 72 h
H1975 cells = assay: Cell cycle analysis; assay type: cell-based, human; settings: 1 nmol/L, 24 h
Outline: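 H1975 cells plated at 2 × 10⁵ per well and allowed to adhere, then exposed to 1 nmol/L test compound for 24 h. Cells fixed in 75% ethanol at −20 °C overnight, washed in PBS, and stained with DNA staining solution for 30 min at room temperature in the dark. DNA content analysed immediately by flow cytometry; n = 3.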

[1] = test system: EGFR A767_V769dupASV-driven Ba/F3 tumor model; assay: Ba/F3 EGFR A767_V769dupASV xenograft study; assay type: in vivo, BALB/c nude mouse; settings: BEBT-109 40 mg/kg bid, osimertinib 20 mg/kg qd (MTD doses), 14 days, n = 8
[2] = test system: HCC827 (Del19) xenografts; assay: HCC827 subcutaneous xenograft study; assay type: in vivo, BALB/c nude mouse; settings: BEBT-109 60 mg/kg, osimertinib 25 mg/kg (MTD doses)
Outline: (§1)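 Female BALB/c nude mice, 7–8 weeks old, inoculated subcutaneously in the right armpit with 2–5 × 10⁶ cells/ml in 0.1 ml PBS (PC-9 in 50% matrigel). Randomised at n = 8 per group; oral test compound started at 200–300 mm³. Tumors measured by caliper, with V = length × width²/2; survival followed after treatment.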

[3] = test system: H1975 (L858R T790M) xenografts; assay: H1975 subcutaneous xenograft study; assay type: in vivo, BALB/c nude mouse; settings: BEBT-109 30 and 60 mg/kg
[4] = Tolerability in xenograft studies; assay type: in vivo, BALB/c nude mouse; settings: HCC827, PC-9 and exon 20 insertion xenograft models
PC-9 (Del19) xenografts = assay: PC-9 subcutaneous xenograft study; assay type: in vivo, BALB/c nude mouse; settings: BEBT-109 60 mg/kg, osimertinib 25 mg/kg (MTD doses)
Outline: as §1

[5] = test system: EGFR wild-type cell lines (H460, Calu-6 and LOVO) and EGFR-deficient Ba/F3 cells; assay: Cell proliferation assay, summary over the panel; assay type: cell-based; settings: read-out: mean IC50 values

Compound	IC50 (LOVO (wild-type EGFR)) [nM]	IC50 (H1975 (T790M)) [nM]	IC50 (PC-9 (Del19)) [nM]	IC50 (H1975 (L858R T790M)) [nM]	effect on cell-cycle progression (H1975 cells)	tumor growth [1]	tumor regression [2]	host mice survival post treatment ([3]; osimertinib 25 mg/kg) [days]	tumor regression ([3]; osimertinib 25 mg/kg (MTD), daily, four weeks)	body weight [4]	tumor regression (PC-9 (Del19) xenografts)	IC50 [5] [nM]
C=CC(=O)Nc1cc(Nc2nccc(-c3c[nH]c4ccccc34)n2)c(OC)cc1N(C)CCN(C)C [AZ5104]	33	2	2									
C=CC(=O)Nc1cc(Nc2nccc(-c3cn(C)c4ccccc34)n2)c(OC)cc1N(C)CCN(C)C [Osimertinib]				3.9	did not change the cell cycle profile	sustained tumor regression was not observed	complete tumor regression	> 30	complete H1975 tumor regression	Neither drug caused significant body weight loss	complete tumor regression	> 1000
